Columns and labels:
Format in all cases: functional
Hs-578T = test: Growth inhibition of human Hs578T cells at 10 uM after 48 hrs by SRB assay; conditions: read-out: GI
Outline: (§1)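 Cells grown in RPMI 1640 with 5% FBS and 2 mM L-glutamine, plated at 5000–40,000 cells/well by doubling time and preincubated 24 h (37 °C, 5% CO2); a time-zero plate is TCA-fixed. Single dose added, then 48 h incubation. Fixed with cold TCA, stained with 0.4% SRB, dye solubilized in 10 mM Tris base, absorbance at 515 nm; percent growth vs time-zero and untreated control.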

BT-549 = test: Growth inhibition of human BT549 cells at 10 uM after 48 hrs by SRB assay; conditions: BT-549, 48 h, read-out: GI; outline: as §1
SF-539 = test: Growth inhibition of human SF539 cells at 10 uM after 48 hrs by SRB assay; conditions: SF-539, 48 h, read-out: GI; outline: as §1
UACC-257 = test: Growth inhibition of human UACC257 cells at 10 uM after 48 hrs by SRB assay; conditions: UACC-257, 48 h, read-out: GI
Outline: (§2)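 NCI 60-cell-line screen with a single 10 µM dose. Cells are grown in RPMI 1640 with 5% FBS and 2 mM L-glutamine, plated at 5000–40,000 cells/well according to doubling time, and preincubated 24 h at 37 °C, 5% CO2; time-zero plates are TCA-fixed at that point. Drug exposure is 48 h. Adherent cells are fixed with cold TCA, stained with 0.4% SRB in 1% acetic acid and read at 515 nm. Percent growth is calculated relative to time-zero and untreated controls and reported as GI%.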

HCT-116 = test: Growth inhibition of human HCT116 cells at 10 uM after 48 hrs by SRB assay; conditions: HCT-116, 48 h, read-out: GI; outline: as §1
[1] = Growth inhibition of human HCC2998 cells at 10 uM after 48 hrs by SRB assay; conditions: HCC 2998, 48 h, read-out: GI; outline: as §1
HOP-92 = test: Growth inhibition of human HOP92 cells at 10 uM after 48 hrs by SRB assay; conditions: HOP-92, 48 h, read-out: GI; outline: as §1
OVCAR-4 = test: Growth inhibition of human OVCAR4 cells at 10 uM after 48 hrs by SRB assay; conditions: OVCAR-4, 48 h, read-out: GI; outline: as §1
UACC-62 = test: Growth inhibition of human UACC62 cells at 10 uM after 48 hrs by SRB assay; conditions: UACC-62, 48 h, read-out: GI; outline: as §2
MDA-MB-231 = test: Growth inhibition of human MDA-MB-231 cells at 10 uM after 48 hrs by SRB assay; conditions: MDA-MB-231, 48 h, read-out: GI; outline: as §1
LOX IMVI = test: Growth inhibition of human LOXIMVI cells at 10 uM after 48 hrs by SRB assay; conditions: read-out: GI; outline: as §1
MDA-MB-435 = test: Growth inhibition of human MDA-MB-435 cells at 10 uM after 48 hrs by SRB assay; conditions: MDA-MB-435, 48 h, read-out: GI; outline: as §1
COLO 205 = test: Growth inhibition of human COLO205 cells at 10 uM after 48 hrs by SRB assay; conditions: COLO 205, 48 h, read-out: GI; outline: as §1
A498 = test: Growth inhibition of human A498 cells at 10 uM after 48 hrs by SRB assay; conditions: A498, 48 h, read-out: GI; outline: as §1
MCF7 = test: Growth inhibition of human MCF7 cells at 10 uM after 48 hrs by SRB assay; conditions: MCF7, 48 h, read-out: GI; outline: as §1
M14 = test: Growth inhibition of human M14 cells at 10 uM after 48 hrs by SRB assay; conditions: M14, 48 h, read-out: GI; outline: as §1
RXF 393 = test: Growth inhibition of human RXF393 cells at 10 uM after 48 hrs by SRB assay; conditions: RXF 393, 48 h, read-out: GI; outline: as §1
K562 = test: Growth inhibition of human K562 cells at 10 uM after 48 hrs by SRB assay; conditions: K562, 48 h, read-out: GI; outline: as §1
CCRF-CEM = test: Growth inhibition of human CCRF-CEM cells at 10 uM after 48 hrs by SRB assay; conditions: read-out: GI; outline: as §1
SN12C = test: Growth inhibition of human SN12C cells at 10 uM after 48 hrs by SRB assay; conditions: read-out: GI; outline: as §2
CAKI-1 = test: Growth inhibition of human Caki1 cells at 10 uM after 48 hrs by SRB assay; conditions: CAKI-1, 48 h, read-out: GI; outline: as §1
IGROV-1 = test: Growth inhibition of human IGROV1 cells at 10 uM after 48 hrs by SRB assay; conditions: IGROV-1, 48 h, read-out: GI; outline: as §1
SK-MEL-28 = test: Growth inhibition of human SK-MEL-28 cells at 10 uM after 48 hrs by SRB assay; conditions: SK-MEL-28, 48 h, read-out: GI; outline: as §1
SK-OV-3 = test: Growth inhibition of human SKOV3 cells at 10 uM after 48 hrs by SRB assay; conditions: SK-OV-3, 48 h, read-out: GI; outline: as §2
NCI-H23 = test: Growth inhibition of human NCI-H23 cells at 10 uM after 48 hrs by SRB assay; conditions: NCI-H23, 48 h, read-out: GI; outline: as §1
SF-295 = test: Growth inhibition of human SF295 cells at 10 uM after 48 hrs by SRB assay; conditions: SF-295, 48 h, read-out: GI; outline: as §1
HL-60(TB) = test: Growth inhibition of human HL-60(TB) cells at 10 uM after 48 hrs by SRB assay; conditions: HL-60, 48 h, read-out: GI
Outline: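 Single-concentration pass across the 60-line panel in RPMI 1640 with 5% FBS. Cells preincubated 24 h, then exposed 48 h at 37 °C, 5% CO2. Read by SRB staining with absorbance at 515 nm. Percent growth is taken relative to time-zero and untreated controls and reported as percent growth inhibition (GI %).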

HT-29 = test: Growth inhibition of human HT-29 cells at 10 uM after 48 hrs by SRB assay; conditions: HT-29, 48 h, read-out: GI; outline: as §1
U-251 = test: Growth inhibition of human U251 cells at 10 uM after 48 hrs by SRB assay; conditions: U-251, 48 h, read-out: GI; outline: as §2
NCI-H460 = test: Growth inhibition of human NCI-H460 cells at 10 uM after 48 hrs by SRB assay; conditions: NCI-H460, 48 h, read-out: GI; outline: as §1
NCI-H322M = test: Growth inhibition of human NCI-H322M cells at 10 uM after 48 hrs by SRB assay; conditions: read-out: GI; outline: as §1
SNB-75 = test: Growth inhibition of human SNB75 cells at 10 uM after 48 hrs by SRB assay; conditions: SNB-75, 48 h, read-out: GI; outline: as §2
ACHN = test: Growth inhibition of human ACHN cells at 10 uM after 48 hrs by SRB assay; conditions: read-out: GI; outline: as §1
SR = test: Growth inhibition of human SR cells at 10 uM after 48 hrs by SRB assay; conditions: read-out: GI; outline: as §2

SMILES | inhibition of growth at 10 µM (Hs-578T) | inhibition of growth at 10 µM (BT-549) | inhibition of growth at 10 µM (SF-539) | inhibition of growth at 10 µM (UACC-257) | inhibition of growth at 10 µM (HCT-116) | inhibition of growth at 10 µM [1] | inhibition of growth at 10 µM (HOP-92) | inhibition of growth at 10 µM (OVCAR-4) | inhibition of growth at 10 µM (UACC-62) | inhibition of growth at 10 µM (MDA-MB-231) | inhibition of growth at 10 µM (LOX IMVI) | inhibition of growth at 10 µM (MDA-MB-435) | inhibition of growth at 10 µM (COLO 205) | inhibition of growth at 10 µM (A498) | inhibition of growth at 10 µM (MCF7) | inhibition of growth at 10 µM (M14) | inhibition of growth at 10 µM (RXF 393) | inhibition of growth at 10 µM (K562) | inhibition of growth at 10 µM (CCRF-CEM) | inhibition of growth at 10 µM (SN12C) | further results
O=c1c2cccc3c(NCCO)ccc(c32)c2nc3ccccc3n12 | < 20% | < 20% | < 20% | < 20% | < 20% | < 20% | 40% | < 20% | 23.6% | < 20% | < 20% | < 20% | < 20% | 32.9% | 57.5% | < 20% | < 20% | < 20% | < 20% | < 20% | inhibition of growth at 10 µM (CAKI-1): < 20%; inhibition of growth at 10 µM (IGROV-1): 63.5%; inhibition of growth at 10 µM (SK-MEL-28): < 20%; inhibition of growth at 10 µM (SK-OV-3): < 20%; inhibition of growth at 10 µM (NCI-H23): 22.2%; inhibition of growth at 10 µM (SF-295): < 20%; inhibition of growth at 10 µM (HL-60(TB)): < 20%; inhibition of growth at 10 µM (HT-29): < 20%; inhibition of growth at 10 µM (U-251): < 20%; inhibition of growth at 10 µM (NCI-H460): 42.8%; inhibition of growth at 10 µM (NCI-H322M): < 20%; inhibition of growth at 10 µM (SNB-75): < 20%; inhibition of growth at 10 µM (ACHN): < 20%
Nc1ccc(Sc2ccc3c4c2cccc4c(=O)n2c4ccccc4nc32)cc1 | 40.4% | 40.9% | 51.5% | 29% | 53.2% | < 20% | 71.3% | 26% | 68.1% | 45.6% | 70.8% | < 20% | 49.2% | 41.2% | 76.4% | 54.6% | 27.4% | 39.7% | 55.1% | 80.8% | inhibition of growth at 10 µM (CAKI-1): 94.1%; inhibition of growth at 10 µM (SR): 83.9%; inhibition of growth at 10 µM (IGROV-1): 65.5%; inhibition of growth at 10 µM (SK-MEL-28): 26.3%; inhibition of growth at 10 µM (SK-OV-3): 46.1%; inhibition of growth at 10 µM (NCI-H23): 62.5%; inhibition of growth at 10 µM (SF-295): 88%; inhibition of growth at 10 µM (HL-60(TB)): 81.8%; inhibition of growth at 10 µM (HT-29): 33.3%; inhibition of growth at 10 µM (U-251): 60.1%; inhibition of growth at 10 µM (NCI-H460): 90.5%; inhibition of growth at 10 µM (NCI-H322M): 38.2%; inhibition of growth at 10 µM (SNB-75): 56.3%; inhibition of growth at 10 µM (ACHN): 77.9%
O=c1c2cccc3c(N4CCOCC4)ccc(c32)c2nc3ccccc3n12 | 59.8% | < 20% | < 20% | < 20% | < 20% | 26.8% | 40.8% | 30.1% | 37.9% | < 20% | < 20% | < 20% | < 20% | < 20% | 76% | < 20% | < 20% | < 20% | < 20% | < 20% | inhibition of growth at 10 µM (CAKI-1): 30.4%; inhibition of growth at 10 µM (SR): < 20%; inhibition of growth at 10 µM (IGROV-1): 41.7%; inhibition of growth at 10 µM (SK-MEL-28): < 20%; inhibition of growth at 10 µM (SK-OV-3): < 20%; inhibition of growth at 10 µM (NCI-H23): 23.1%; inhibition of growth at 10 µM (SF-295): < 20%; inhibition of growth at 10 µM (HL-60(TB)): < 20%; inhibition of growth at 10 µM (HT-29): < 20%; inhibition of growth at 10 µM (U-251): < 20%; inhibition of growth at 10 µM (NCI-H460): < 20%; inhibition of growth at 10 µM (NCI-H322M): < 20%; inhibition of growth at 10 µM (SNB-75): 20.9%; inhibition of growth at 10 µM (ACHN): < 20%

From ChEMBL document CHEMBL2424551, “Synthesis, in vitro evaluation and molecular modelling of naphthalimide analogue as anticancer agents” (2013)
